From PubChem BioAssay
RGS4 block = RGS4 inhibitors, primary screen, cell-based, HEK293 M3R inducible RGS4, calcium flux; Regulator of G-protein signaling 4 (Homo sapiens), P49798; Fluo-4 calcium flux; stronger effect = higher value; triggered by carbachol at its EC20; B-score at 10 µM; actives 0.45% (n = 310,000);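 active = B-score, a plate-corrected calcium signal, over three deviations above library mean, with baseline fluorescence within five deviations of library mean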;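 also: RGS4 expression induced by doxycycline in cells with stable M3 receptor; B-score is computed from the integrated fluorescence ratio over baseline after carbachol; higher B-score means a larger calcium signal and so more RGS4 inhibition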
Target sequence (P49798 whole entry, looked up): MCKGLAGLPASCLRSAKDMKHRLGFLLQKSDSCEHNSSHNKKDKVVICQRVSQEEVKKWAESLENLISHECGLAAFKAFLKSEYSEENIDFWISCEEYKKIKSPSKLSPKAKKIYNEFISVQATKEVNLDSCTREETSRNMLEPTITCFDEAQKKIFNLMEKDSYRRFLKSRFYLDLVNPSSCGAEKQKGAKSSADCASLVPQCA
RGS4 pot = RGS4 potentiators or activators, primary screen, cell-based, HEK293 M3R inducible RGS4, calcium flux. AID 463111, 2010. actives 0.92% (n = 310,000). carbachol calcium flux Fluo4; stronger effect = lower value. B-score at 10 µM;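 active = B-score of the integrated calcium signal more than 4 SD below the library mean, with starting fluorescence not abnormally high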;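 also: negative B-score means reduced calcium response which marks RGS4 activation or potentiation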
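Material: M3R-expressing HEK293 line, RGS4 induced by doxycycline | Schedule: Overnight RGS4 induction, 30 min dye load 37 °C, 20 min compound RT | Measured by: Fluo4 fluorescence kinetic imaging of calcium | Read-out: Integrated calcium ratio converted to B score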
MrgX1 agonist = agonists of human MrgX1 receptor, primary screen, HEK293 cells, Fluo-4 calcium flux. Mas-related G-protein coupled receptor member X1 (Homo sapiens), Q96LB2. Fluo-4 calcium fluorescence, agonist mode; stronger effect = higher value. B-score at 10 µM. actives 0.44% (n = 310,000). AID 588627, 2011;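 active = calcium response B-score plate-corrected fluorescence ratio at least 3 library SD, with starting fluorescence B-score inside 5 SD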
Target sequence (Q96LB2 whole entry, looked up): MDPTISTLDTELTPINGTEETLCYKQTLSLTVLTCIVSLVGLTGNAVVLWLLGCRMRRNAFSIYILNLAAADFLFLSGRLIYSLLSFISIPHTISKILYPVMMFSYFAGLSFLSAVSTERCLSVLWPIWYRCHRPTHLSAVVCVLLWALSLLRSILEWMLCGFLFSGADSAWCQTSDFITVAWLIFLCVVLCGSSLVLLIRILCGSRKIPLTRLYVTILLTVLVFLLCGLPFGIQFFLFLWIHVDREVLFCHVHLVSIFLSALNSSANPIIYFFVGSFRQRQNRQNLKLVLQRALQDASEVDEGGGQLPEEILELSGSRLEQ
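Material: HEK293 cells stably expressing human MrgX1 receptor | Quantity: 15,000 cells per well | Times: Cells plated overnight, dye loaded 0.5 h 37 °C, 0.5 h room temperature | Measured by: Kinetic Fluo-4 NW fluorescence of intracellular calcium | Control set: Positive and negative controls per plate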
MrgX1 allo act = positive allosteric modulators of MrgX1, primary screen, HEK293 cells, Fluo-4 calcium flux; Mas-related G-protein coupled receptor member X1 (Homo sapiens), Q96LB2; FDSS; stronger effect = higher value; B-score at 10 µM; actives 0.63% (n = 310,000); AID 588675, 2011;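 active = plate-corrected calcium response at least 3 library SD above typical, normal starting fluorescence, not activating the receptor alone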;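 also: compound read alongside a low EC10 to EC30 dose of BAM8-22 agonist; peak minus trough fluorescence over baseline measured at the second addition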
MrgX1 antag = antagonists of human MrgX1 receptor, primary screen, HEK293 cells, Fluo-4 calcium flux; AID 588676, 2011; actives 1.3% (n = 310,000); BAM8-22 antagonism; stronger effect = lower value; B-score at 10 µM;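 active = calcium-response B-score plate-corrected more than 3 library SD below zero, starting fluorescence within 5 deviations, no agonist response on first addition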;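 also: peak minus trough fluorescence over baseline after final BAM8-22 challenge near maximal dose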
Active calls of the source: *; i = inactive; · = not tested or not shown. Shown are actives, neighbours in structure and some others; about 3.5% of the full set was active somewhere.

SMILES	RGS4 block	RGS4 pot	MrgX1 agonist	MrgX1 allo act	MrgX1 antag
Cc1sc(N)nc1-c1ccc(Oc2ccccc2)cc1	i	i	i	i	i
COc1c(Br)cc(/C=N/n2c(-c3ccccc3)n[nH]c2=S)c(O)c1Br	i	i	i	i	i
CC1CN(c2nn3c(=O)c4ccccc4nc3c3ccccc23)CC(C)O1 (stereo not drawn)	i	i	i	i	i
Cc1ccc(CN2C(=O)/C(=C\c3ccc(C(=O)NCc4cccnc4)cc3)Oc3ccccc32)cc1	i	i	i	i	-4.6*
C/C(=N\n1cnnc1)c1ccc(C#N)cc1	i	i	i	i	i
COc1cccc(/C=N/Nc2snc(SC)c2C#N)c1O	i	i	i	i	-5.4*
N#C/C(=C\c1cccs1)C(=O)Nc1nccs1	i	i	44*	i	i
O=C(Nc1ccc(Cl)cc1)Nc1ccc2c(c1)N1CCN=C1S2	i	i	i	i	-5.2*
CN(C)CC(=O)N1c2ccccc2CCc2ccc(NC(=O)c3ccc(N)cc3)cc21	i	i	i	i	i
CCS(=O)(=O)c1ccc2oc(SCC(=O)NCc3ccccc3)nc2c1	i	-7.2*	i	i	i
S=C(Nc1ccc(Cl)cc1Cl)Nc1ccccc1Oc1ccccc1	i	i	i	i	i
CCOC(=O)c1c(NC(C)=O)sc2c(OCC(O)CN(CC)CC)c(Br)ccc12 (stereo not drawn)	i	-7.6*	i	i	i
CC(=O)Nc1ccc(NC(=O)C(C)OC(=O)CCCOc2ccc(Cl)cc2C)cc1 (stereo not drawn)	i	i	i	i	-7.8*
O=C(c1ccc(F)c(F)c1)N1CCC2(CC1)NCCc1[nH]cnc12	i	i	i	i	i
COc1ccc(-c2nn(-c3ccccc3)cc2/C=N/NC(=O)c2cccc(S(=O)(=O)Nc3ccccc3Cl)c2)cc1	i	i	i	i	-5*
O=[N+]([O-])c1ccccc1CCc1cnc(Cl)s1	i	i	i	i	i
CNC(=O)c1cc2cc(OC)ccc2n1CCN(Cc1ccccc1)Cc1ccccc1	i	i	i	i	-7.8*
COc1ccc(NS(=O)(=O)c2cccc(C(=O)NCC(c3ccccc3)N(C)C)c2)cc1 (stereo not drawn)	i	i	i	i	-5*
CCC(C)N(C(=O)COC(=O)COc1c(C)cc(C)cc1C)C1CCS(=O)(=O)C1 (stereo not drawn)	i	i	i	i	i
Nc1c(C(=O)O)ccc2c1C(=O)c1ccccc1C2=O	i	i	i	i	i
COc1ccc(-c2cc(N)n(S(=O)(=O)c3c(F)c(F)c(F)c(F)c3F)n2)cc1OC	i	i	i	i	-6.9*
CCN(CC)c1ccc(/C=C(/C#N)C(=O)NCc2ccccc2)o1	i	i	i	7*	i
COc1ccc(/C=c2\s/c(=C/C(=O)c3ccc(C)cc3)[nH]c2=O)cc1OC	i	i	29*	i	i
O=C(Nc1nc(-c2ccccc2)cs1)c1ccco1	i	i	i	i	i
O=C(/C=C/c1ccco1)NC(=S)Nc1ccccn1	i	i	i	18*	i
SMILES	RGS4 block	RGS4 pot	MrgX1 agonist	MrgX1 allo act	MrgX1 antag
Cc1cccc(-c2oc3ccccc3c2-c2ccc3c(c2)OCO3)c1	i	i	i	i	-6*
COc1ccccc1NC(=S)NNC(=O)c1ccncc1	i	i	28*	i	i
O=C1c2ccccc2S(=O)(=O)c2cc(N3CCc4ccccc4C3)ccc21	i	i	i	i	i
CCc1sc(NC(C)=O)nc1-c1ccccc1	i	i	i	i	i
Cn1cccc1C1NC(=O)c2c(sc3c2CCC(C(C)(C)C)C3)N1 (stereo not drawn)	i	i	i	i	i
CC1N(C)c2cccc3cccc(c23)N1C	i	i	33*	i	i
CN(C)S(=O)(=O)N(CC(=O)Nc1ccc2ccccc2c1)c1ccccc1	i	i	i	i	i
O=S(=O)(Cc1noc(-c2ccccc2Cl)n1)c1ccccn1	i	i	i	i	i
CC(C)C[C@H](NC(=O)C1CCN(S(=O)(=O)c2ccccc2)CC1)C(=O)NCc1ccncc1	i	i	i	i	i
COc1ccccc1N=c1oc2cc(O)ccc2cc1C(N)=O	i	i	i	i	i
CCOc1ccc(C(=O)/C=C/Nc2ccc(S(=O)(=O)Nc3onc(C)c3C)cc2)cc1	i	i	i	i	i
CC(C)n1c(SCC(=O)Nc2nncs2)nnc1-c1ccco1	i	i	i	i	i
O=c1oc2ccccc2cc1-c1cn2cccnc2n1	i	i	i	i	i
Cc1cccc(CSCc2ccc(C(=O)O)o2)c1	i	i	i	i	i
COc1cccc(N/C(SCc2ccccc2C)=C(/C#N)C(=O)NCc2cccs2)c1	i	i	i	i	i
O=S(=O)(c1ccc(N2CCC(c3ccc(Cl)cc3)=N2)cc1)N(CCO)CCO	i	i	i	i	i
CN(/N=C/c1cc([N+](=O)[O-])ccc1O)c1ccccc1	i	i	i	i	i
Cc1ccc(Cn2nc(C)c(NC(=O)CSc3n[nH]c(C)c3[N+](=O)[O-])c2C)cc1	i	i	i	i	-6*
COCOc1ccc(-c2oc3c(C/C=C(\C)CCC=C(C)C)ccc(O)c3c(=O)c2OCOC)c(OCOC)c1	i	i	i	i	-6.9*
O=C(CSc1nnc2ccccn12)N1CCOCC1	i	i	i	i	i
CCCCN1C(=O)/C(=C/C=C2\N(C)c3ccccc3C2(C)C)SC1=S	i	i	i	i	-15*
CC(=O)Nc1ccccc1NC(=O)c1ccccc1-c1ccccc1	i	i	i	i	i
CCOC(=O)c1cc2c(ccn2C)n1CC(=O)N(Cc1ccccc1)c1ccccc1	i	i	i	i	i
O=C(NCc1ccccc1Cl)C(=O)NCC1OCCN1S(=O)(=O)c1cccs1 (stereo not drawn)	i	i	i	i	i
